In ChEMBL document CHEMBL1681701, “Huprines as a new family of dual acting trypanocidal-antiplasmodial agents” (Bioorg Med Chem, 2011):
Where a name gives a salt, the structure may show the parent alone.

Columns and labels:
Trypanosoma brucei [1] = assay: Antitrypanosomal activity against Trypanosoma brucei 427; format: functional, organism-based
Trypanosoma brucei [2] = assay: Trypanocidal activity against bloodstream form of Trypanosoma brucei 427 after 48 hrs; format: functional, organism-based; settings: Trypanosoma brucei, 427, 48 h
[3] = Selectivity index, ratio of IC50 for rat L6 cells to IC 50 for Trypanosoma brucei 427; format: toxicity, cell-based; settings: L6 cells versus Trypanosoma brucei 427, read-out: Selectivity Index
Plasmodium falciparum = assay: Antiplasmodial activity against chloroquine-resistant Plasmodium falciparum K1; format: functional, organism-based
In short: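 K1 parasites grown in human A+ erythrocytes in RPMI 1640 with A+ serum and D-glucose; predominantly early ring-stage cultures used. Twofold serial dilutions run in duplicate from DMSO stocks (final DMSO ≤0.5%), at 2.5% haematocrit and 1% parasitaemia. Incubation was 48 h at 37 °C under 93% N2/3% O2/4% CO2. Growth was read as lactate dehydrogenase activity (APAD/NBT, 550 nm), and IC50 was taken by linear regression.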

[4] = Selectivity index, ratio of IC50 for rat L6 cells to IC50 for chloroquine-resistant Plasmodium falciparum K1; format: toxicity, cell-based; settings: read-out: Selectivity Index
L6 = assay: Cytotoxicity against rat L6 cells after 6 days by Alamar blue assay; format: cell-based; settings: L6, 144 h
In short: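 Rat skeletal myoblast L6 cells seeded at 1 × 10^4 ml−1 in growth medium with a range of compound concentrations and held 6 days at 37 °C. Alamar Blue was then added and fluorescence read after a further 8 h. IC50 is the mean of triplicate experiments ± SEM.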

Row | Compound | IC50 (Trypanosoma brucei [1]) [nM] | IC50 (Trypanosoma brucei [2]) [nM] | IC90 (Trypanosoma brucei [2]) [nM] | IC50 (L6) [nM] | further results
1 | CC(C)C1=CC2Cc3nc4ccccc4c(N)c3C(C1)C2 (centres undefined) | 300 | – | – | – | –
2 | CC1=CC2Cc3nc4cccc(F)c4c(N)c3C(C1)C2 (centres undefined) | – | 3710 | 15800 | – | –
3 | CC1=CC2Cc3nc4cc(Cl)ccc4c(N)c3C(C1)C2 (centres undefined) | 300 | – | – | – | –
4 | Nc1c2c(nc3ccccc13)CC1C=C(c3ccccc3)CC2C1 (centres undefined) | – | 1650 | 4700 | 3510 | selectivity ratio [3]: 2.1; IC50 (Plasmodium falciparum): 7120 nM; selectivity ratio [4]: 2.1
5 | C=CCC1=CC2Cc3nc4ccccc4c(N)c3C(C1)C2 (centres undefined) | 300 | – | – | – | –
6 | CCC1=C[C@@H]2Cc3nc4cc(Cl)ccc4c(N)c3[C@H](C1)C2 [HUPRINE X HYDROCHLORIDE] | 300 | 840 | – | 12500 | –
